By IC50 is commonly meant the concentration needed to halve the response being measured.

For data set [1], the system named is 184B5. The experiment in a line: Cytotoxicity against human 184B5 cells assessed as growth inhibition after 48 hrs by SRB assay. Type of data set: cell-based. As to conditions: 184B5, 48 h. The essentials: (§1)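 Cells seeded at 5000–10,000 per well and exposed continuously for 48 h to seven concentrations ([…]). DMSO stocks were diluted in medium, final DMSO ≤0.1%, and matched DMSO medium served as the negative control. Viable cell mass was read by SRB. IC50 is the concentration giving 50% growth decrease versus control. Values are the mean of triplicates from at least two independent experiments.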
Background: Sulforhodamine B stains cellular protein and so reports cell mass.

The test system of data set [2] is MCF7. The experiment in a line: Cytotoxicity against human MCF7 cells assessed as growth inhibition after 48 hrs by SRB assay. The data set is classed as functional, cell-based. As to conditions: MCF7, 48 h. The essentials: as §1
The test system of data set [3] is MDA-MB-231. The experiment in a line: Cytotoxicity against human MDA-MB-231 cells assessed as growth inhibition after 48 hrs by SRB assay. The data set is classed as functional, cell-based. To be noted: MDA-MB-231, 48 h. The essentials:
as §1

Data set [4] concerns MDA-MB-468. The data set can be described thus: Cytotoxicity against human MDA-MB-468 cells assessed as growth inhibition after 48 hrs by SRB assay. Type of data set: functional, cell-based. As to conditions: MDA-MB-468, 48 h. The essentials: as §1
The subject of data set [5] is MDA-MB-231. The data set can be described thus: Induction of apoptosis in human MDA-MB-231 cells assessed as upregulation of Bad expression at 6 uM after 24 to 72 hrs by Western blot method. The data set is classed as functional, cell-based. (In general: In western blotting, separated proteins are transferred to a membrane and probed.)
For data set [6], the system named is MDA-MB-468. The data set can be described thus: Anticlonogenic activity against human MDA-MB-468 cells at 3.5 uM after 12 days. The data set is classed as functional, cell-based.
Data set [7] has as its system MDA-MB-231. The data set can be described thus: Induction of apoptosis in human MDA-MB-231 cells assessed as increase in PARP cleavage at 6 uM after 24 hrs by Western blot method. Type of data set: functional, cell-based.
Data set [8] deals with MDA-MB-231. The data set can be described thus: Induction of apoptosis in human MDA-MB-231 cells at 6 uM after 24 hrs by TUNEL assay. Type of data set: functional, cell-based.
Data set [9] deals with MDA-MB-231. The data set can be described thus: Cell cycle arrest in human MDA-MB-231 cells assessed as accumulation at sub-G1 phase at 6 uM after 48 hrs by flow cytometric method. The data set is classed as functional, cell-based. On the technique in general: In flow cytometry, cells or beads pass a laser one at a time.
Data set [10] deals with 184B5. The experiment in a line: Cell cycle arrest in human 184B5 cells assessed as accumulation at sub-G1 phase at 6 uM after 48 hrs by flow cytometric method. The data set is classed as ADME, cell-based. To be noted: 184b5, 48 h.
Data set [11] deals with HeLa. The experiment in a line: Anticlonogenic activity against human HeLa cells at 3.5 uM after 12 days. The data set is classed as functional, cell-based.
The test system of data set [12] is MCF7. The data set can be described thus: Induction of apoptosis in human MCF7 cells at 6 uM after 24 hrs by TUNEL assay. Type of data set: functional, cell-based.
The subject of data set [13] is MDA-MB-231. The data set can be described thus: Induction of apoptosis in human MDA-MB-231 cells assessed as increase in cytochrome c levels in mitochondria at 6 uM after 24 to 72 hrs by Western blot method. The data set is classed as functional, cell-based.
Data set [14] deals with MDA-MB-231. The experiment in a line: Induction of apoptosis in human MDA-MB-231 cells assessed as downregulation of Bcl-2 expression at 6 uM after 24 to 72 hrs by Western blot method. The data set is classed as functional, cell-based.
Data set [15] relates to MCF7. The data set can be described thus: Anticlonogenic activity against human MCF7 cells at 3.5 uM after 12 days. Type of data set: functional, cell-based.
Data set [16] concerns MDA-MB-231. The experiment in a line: Induction of apoptosis in human MDA-MB-231 cells assessed as change in cell morphology at 6 uM after 24 hrs by acridine orange/ethidium bromide staining-based confocal microscopic method. Type of data set: functional.
Data set [17] in a line: Selectivity index, ratio of IC50 for human MCF10A cells to IC50 for human MCF7 cells. The data set is classed as toxicity. As to conditions: MCF10A cells versus MCF7 cells, read-out: Ratio IC50.
Data set [18] concerns MDA-MB-231. The experiment in a line: Induction of apoptosis in human MDA-MB-231 cells assessed as upregulation of Bax expression at 6 uM after 24 to 72 hrs by Western blot method. Type of data set: functional, cell-based.
Data set [19] concerns MCF-10A. The data set can be described thus: Cytotoxicity against human MCF10A cells assessed as growth inhibition after 48 hrs by SRB assay. The data set is classed as cell-based. Put shortly:
as §1

The subject of data set [20] is MDA-MB-231. The experiment in a line: Effect on Bcl-XL levels in human MDA-MB-231 cells at 6 uM after 24 to 72 hrs by Western blot method. The data set is classed as functional, cell-based.
Data set [21] in a line: Selectivity index, ratio of IC50 for human MCF10A cells to IC50 for human MDA-MB-231 cells. Type of data set: toxicity. As to conditions: MCF10A cells versus MDA-MB-231 cells, read-out: Ratio IC50.
In data set [22] the test system is MCF7. The experiment in a line: Induction of apoptosis in human MCF7 cells assessed as upregulation of Bad expression at 4 to 6 uM after 48 hrs by Western blot method. Type of data set: functional, cell-based.

The source made the active and inactive calls. The rule behind the calls is not given here.

Turning to `COc1ccc2nc3cc(Cl)ccc3c(NCCCN3C(=O)CSC3c3ccc([N+](=O)[O-])cc3)c2c1` (stereo not given), the IC50 in data set [1] is 17.8 µM; in data set [2] it was 4.36 µM; in [3], 3.86 µM; in [4] it was 4.87 µM.

Consider `COc1ccc2nc3cc(Cl)ccc3c(NCCCN3C(=O)CSC3c3ccnc4ccccc34)c2c1` (stereo not given), for which the IC50 was 13.1 µM in data set [1], 6.55 µM in data set [2], 3.7 µM in data set [3] and 6.64 µM in data set [4].

On to `COc1ccc2nc3cc(Cl)ccc3c(NCCCN3C(=O)CSC3c3ccc(N(C)C)cc3)c2c1` (stereo not given), for which the IC50 in data set [1] amounted to 16.4 µM; in data set [2] it was 3.78 µM; in data set [3], 4.25 µM; in [4] it was 3.32 µM.

With `COc1ccc2nc3cc(Cl)ccc3c(NCCCN3C(=O)CSC3c3cccs3)c2c1` (stereo not given), the IC50 stood at 18 µM in data set [1], 3.31 µM in data set [2], 6.76 µM in data set [3] and 4.61 µM in data set [4].

As for `COc1ccc2nc3cc(Cl)ccc3c(NCCCN3C(=O)CSC3c3c(F)cccc3Cl)c2c1` (stereo not given), the IC50 in data set [1] worked out at 8.07 µM; in data set [2], 3.04 µM; in data set [3], 2.12 µM; in data set [4], 3.96 µM.

On to `COc1ccc2nc3cc(Cl)ccc3c(NCCCN3C(=O)CSC3c3ccc(F)cc3F)c2c1` (stereo not given), for which the IC50 in data set [1] came out at 4.14 µM; in data set [2], 2.97 µM; in data set [3], 1.8 µM; in [4], 4.15 µM.

For `COc1ccc2nc3cc(Cl)ccc3c(NCCCN3C(=O)CSC3c3ccc(Cl)cc3Cl)c2c1` (stereo not given), the IC50 in [1] came out at 7.22 µM; in data set [2], 4.1 µM; in [3], 4.05 µM; in data set [4] it was 4.15 µM.

With `COc1ccc2nc3cc(Cl)ccc3c(NCCCN3C(=O)CSC3c3ccccc3)c2c1` (stereo not given), the IC50 in data set [1] was found to be 8.06 µM; in data set [2], 3.23 µM; in [3], 3.55 µM; in [4], 2.54 µM.

`COc1ccc2nc3cc(Cl)ccc3c(NCCCN3C(=O)CSC3c3ccc(F)cc3)c2c1` (stereo not given): the IC50 in data set [1] is 12.1 µM; in data set [2] it was 3.07 µM; in [3], 1.89 µM; in data set [4], 4.26 µM.

`COc1ccc2nc3cc(Cl)ccc3c(NCCCN3C(=O)CSC3c3ccc[nH]3)c2c1` (stereo not given): the IC50 in [1] was found to be 18.4 µM; in [2], 10.6 µM; in data set [3] it was 6.4 µM; in data set [4], 4.52 µM.

`COc1ccc2nc3cc(Cl)ccc3c(NCCCN3C(=O)CSC3c3ccc(Cl)cc3)c2c1` (stereo not given): the IC50 in [1] was 4.58 µM; in data set [2], 3.96 µM; in [3], 3.73 µM; in data set [4], 4.19 µM.

Take `COc1ccc2nc3cc(Cl)ccc3c(NCCCN3C(=O)CSC3c3ccc(N(c4ccccc4)c4ccccc4)cc3)c2c1` (stereo not given): the IC50 in [1] turned out to be 17.8 µM; in data set [2], 10.4 µM; in data set [3], 17.6 µM; in data set [4], 14.4 µM.

`COc1ccc2nc3cc(Cl)ccc3c(NCCCN3C(=O)CSC3c3ccccc3Cl)c2c1` (stereo not given): the IC50 in [1] was 13.2 µM; in data set [2], 3.87 µM; in data set [3], 3.85 µM; in data set [4], 3.89 µM.

Consider `COc1ccc2nc3cc(Cl)ccc3c(NCCCN3C(=O)CSC3c3c(Cl)cccc3Cl)c2c1` (stereo not given), for which the IC50 turned out to be 28.3 µM in data set [1], 4.01 µM in data set [2], 3.98 µM in [3] and 4.04 µM in data set [4].

On to `COc1ccc2nc3cc(Cl)ccc3c(NCCCN3C(=O)CSC3c3ccco3)c2c1` (stereo not given), for which the 50% inhibitory concentration (IC50) was determined as 13.4 µM in [1], 4.78 µM in [2], 1.97 µM in data set [3] and 5.58 µM in data set [4].

In the case of `COc1ccc2nc3cc(Cl)ccc3c(NCCCN3C(=O)CSC3c3ccccc3F)c2c1` (stereo not given), the IC50 in data set [1] is 8.16 µM; in [2] it was 2.93 µM; in [3] it was 1.95 µM; in data set [4] it was 3.91 µM.

On to `COc1ccc2nc3cc(Cl)ccc3c(NCCCN3C(=O)CSC3c3ccccc3Br)c2c1` (stereo not given), for which the half-inhibitory concentration (IC50) in [1] is 21.6 µM; in [2], 4 µM; in [3], 3.63 µM; in data set [4] it was 4.38 µM.

As for `COc1ccc2nc3cc(Cl)ccc3c(NCCCN3C(=O)CSC3c3ccc(Br)cc3)c2c1` (stereo not given), the IC50 in data set [1] turned out to be 4.88 µM; in [2], 3.71 µM; in data set [3], 3.74 µM; in data set [4], 3.68 µM.

On to `COc1ccc2nc3cc(Cl)ccc3c(NCCCN3C(=O)CSC3c3ccc(C)cc3)c2c1` (stereo not given), for which the IC50 is 7.98 µM in [1], 3.26 µM in [2], 2.93 µM in data set [3] and 3.59 µM in [4].

As for `COc1ccc2nc3cc(Cl)ccc3c(NCCCN3C(=O)CSC3C3CCCCC3)c2c1` (stereo not given), the IC50 in [1] came to 3.14 µM; in [2], 3.81 µM; in [3], 3.86 µM; in [4], 3.75 µM.

Regarding `COc1ccc2nc3cc(Cl)ccc3c(NCCCN3C(=O)CSC3c3c(F)cccc3F)c2c1` (stereo not given), the IC50 in data set [1] is 16.2 µM; in [2], 1.24 µM; in data set [3], 1.92 µM; in [4], 2.4 µM; in [19] it was 18.2 µM. Further, the result in data set [5], in data set [6], in [7], in [8], in [9] and in data set [11] was Active. The result in [12], in [13], in [14], in data set [15], in data set [16] and in [18] was Active. In data set [22], the outcome was Active. Further, the Activity result in data set [10] is “Non-Toxic”. The figures for the selectivity ratio in [17] and in [21] were 14.7 and 7.6, respectively. For the same compound, in [20], the outcome was inactive.

As to `COc1ccc2nc3cc(Cl)ccc3c(NCCCN3C(=O)CSC3c3ccncc3)c2c1` (stereo not given), the IC50 was determined as 16.8 µM in [1], 2.27 µM in data set [2], 1.11 µM in [3] and 5.1 µM in [4].

For `COc1ccc2nc3cc(Cl)ccc3c(NCCCN3C(=O)CSC3c3ccccc3[N+](=O)[O-])c2c1` (stereo not given), the IC50 was found to be 30.2 µM in data set [1], 3.68 µM in [2], 4.16 µM in data set [3] and 3.2 µM in data set [4].
